Only some compounds are listed: those with a hit (about 3.1% of all), similar ones and a draw of the others.
NS3 helicase inh: HCV NS3 helicase inhibition | NS3 helicase DNA unwinding, Cy5 molecular beacon fluorescence | inhibition, % at 10.9 µM | 0.56% of 290,000 active | AID 1800;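 active means inhibition above the mean of all tested compounds plus 3 SD, set per campaign, cut at about 35% in these data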;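 further: 0% = DMSO wells and 100% = thioflavine S control wells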
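Measured by: Cy5 fluorescence, 0 and 60 min reads / Assay system: NS3 helicase fragment of HCV / Control set: low DMSO, high thioflavine S at 110 µM / Times: 1 h reaction at 25 °C, ATP-initiated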
IMP-1 inh-1: blocks Pseudomonas aeruginosa IMP-1 metallo-beta-lactamase; purified IMP-1, nitrocefin hydrolysis, epi-absorbance fluorescence; 0.45% of 290,000 active; inhibition, % at 5.6 µM;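 active means inhibition above the mean plus 3 SD of all compounds in the same screening run, cut at about 4.5% in these data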;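 further: 0% = IMP-1 with DMSO and 100% = DMSO wells lacking enzyme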
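System: Purified recombinant IMP-1 metallo-beta-lactamase enzyme | Measured by: Fluorescence quenching readout, ex 480/em 530 nm | Replication: Singlicate | Incubation: 15 min preincubation plus 25 min reaction at 25 °C | Evaluation: Percent inhibition from optical density relative to buffer-blank wells | Benchmarks: DMSO with and without IMP-1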
HCV core dimer: HCV core protein dimerization inhibition; TR-FRET GST/Flag-core106 dimerization, 1536-well; inhibition, % at 5 µM; 0.33% of 300,000 active;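 active means inhibition above the mean of all tested compounds plus 3 SD, set per screening campaign, cut at about 45% in these data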
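System: GST-tagged and Flag-tagged HCV core protein residues 1-106 / Input: core106 proteins, GST 13.5 nM and Flag 17 nM / Buffer or medium: KF-containing HEPES buffer, pH 7.45, DTT, CHAPS, BSA / Probe or stimulus: Eu-anti-GST and XL665-anti-Flag labelled anti-tag antibodies / Schedule: 4 h, 22.5 °C incubation / Technique: TR-FRET 671 and 617 nm emission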
VIM-2 inh: blocks Pseudomonas aeruginosa VIM-2 metallo-beta-lactamase; purified VIM-2, nitrocefin hydrolysis, epi-absorbance fluorescence; inhibition, % at 5.6 µM; 0.89% of 290,000 active;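 active means inhibition above the mean of all tested compounds plus 3 SD, cutoff set per screening run, cut at about 7.5% in these data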;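 further: red hydrolysis product quenches plate fluorescence so inhibitors raise well fluorescence; 0% = enzyme with DMSO and 100% = DMSO without enzyme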
SUMO HTRF inh: SUMOylation inhibition. HTRF SUMOylation assay, SAE1/SAE2 + UBC9, in vitro. AID 2006. inhibition, % at 35 µM. P63279. 0.36% of 290,000 active; in the data active means inhibition above about 50%, passing the limit was not always enough
Target sequence (P63279 whole entry, looked up): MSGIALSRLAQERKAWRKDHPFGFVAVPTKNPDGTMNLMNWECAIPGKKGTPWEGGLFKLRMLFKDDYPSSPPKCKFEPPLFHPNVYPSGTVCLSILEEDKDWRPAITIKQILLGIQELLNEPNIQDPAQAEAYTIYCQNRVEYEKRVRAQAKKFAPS
PHOSPHO1 block: blocks human PHOSPHO1 phosphatase activity. Q8TCT1. recombinant PHOSPHO1, absorbance phosphatase assay. inhibition, % at 13.3 µM. 1.1% of 290,000 active; in the data active means inhibition above about 60%
Target sequence (Q8TCT1 whole entry, looked up): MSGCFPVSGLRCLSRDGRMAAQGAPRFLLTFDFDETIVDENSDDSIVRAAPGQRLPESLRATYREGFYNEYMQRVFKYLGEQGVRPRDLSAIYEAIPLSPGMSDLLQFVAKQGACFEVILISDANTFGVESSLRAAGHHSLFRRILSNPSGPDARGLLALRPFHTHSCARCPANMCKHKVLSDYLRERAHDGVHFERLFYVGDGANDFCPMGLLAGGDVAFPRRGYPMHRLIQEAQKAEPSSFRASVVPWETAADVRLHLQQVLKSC
IMP-1 inh-2: IMP-1 inhibition, counter-screen for VIM-2 inhibitors; 1,300 tested, under 10 active; shares compounds with VIM-2 inh; inhibition, % at 5.6 µM; AID 1856; purified IMP-1, nitrocefin hydrolysis, epi-absorbance fluorescence; call rule not given here;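 further: 0% = enzyme with vehicle and 100% = vehicle without enzyme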
VIM-2 FRET ctr: counter-screen for VIM-2 inhibitors: epi-absorbance artifacts via FRET. shares compounds with VIM-2 inh. purified VIM-2, CCF2 FRET substrate hydrolysis. inhibition, % at 5.6 µM. 23% of 1,300 active;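 active means inhibition above the mean of all tested compounds plus 3 SD, cut at about 19% in these data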;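 further: 0% = VIM-2 plus DMSO and 100% = no enzyme wells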
TEM-1 counter: selectivity counter-screen for VIM-2 inhibitors: E. coli TEM-1 inhibitors. shares compounds with VIM-2 inh. Purified TEM-1, nitrocefin hydrolysis, epi-absorbance fluorescence. 3% of 1,300 active. inhibition, % at 5.6 µM;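 active means inhibition above that campaign's mean inhibition plus 3 SD, cut at about 0.46% in these data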;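 further: 0% = TEM-1 with DMSO and 100% = TEM-1 with 100 µM potassium clavulanate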
VIM-2 confirm 2: confirmation of P. aeruginosa VIM-2 metallo-beta-lactamase inhibitors; 96% of 1,300 active; AID 2187; shares compounds with VIM-2 inh; inhibition, % at 5.6 µM; purified VIM-2, nitrocefin hydrolysis, epi-absorbance;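 active means inhibition of the VIM-2 beta-lactamase enzyme above about 11% from the earlier first-round screen, limit read from the data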;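 further: 0% = VIM-2 with DMSO and 100% = buffer wells without enzyme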
* hit, by the source's call; / = no result shown.

SMILES	NS3 helicase inh	IMP-1 inh-1	HCV core dimer	VIM-2 inh	SUMO HTRF inh	PHOSPHO1 block	IMP-1 inh-2	VIM-2 FRET ctr	TEM-1 counter	VIM-2 confirm 2
COc1ccc(NC(=O)NC(C)C2CC3CCC2C3)cc1 (stereo unspecified)	-4	1	3	1	-4	30	/	/	/	/
COc1ccc(S(=O)(=O)N(C)c2ccc(C(=O)NCC3CCCO3)cc2)cc1OC (stereo unspecified)	4	-5	3	-2	-7	27	/	/	/	/
COc1ccc2c(c1)[nH]c1c(=O)n(CCCn3ccnc3)cnc12	3	-4	-4	14*	16	-4	-3	-9	-5	38*
O=C1c2nc3cc(-c4ccco4)[nH]n3c(=O)c2CN1C1CCCCC1	18	-3	2	-2	51	-4	/	/	/	/
CCOC(=O)c1c(NC(=O)CSc2nnc(Cc3ccccc3)o2)sc(C(C)=O)c1C	4	-4	10	-6	-5	-20	/	/	/	/
c1ccc2nc(-c3ccc(-n4ccnc4)cc3)ccc2c1	-1	-2	3	38*	23	11	-5	-11	-6	47*
CNC[C@H](CC1CCCCC1)NC[C@H](CO)NCCc1cccc(C(F)(F)F)c1	-75	-1	-4	21*	8	20	-3	-5	-6	30*
COc1ccc(CNC(=O)[C@H](CCSC)NC(=O)N2CCn3c2nc2ccccc23)cc1	-28	-2	4	-3	-9	27	/	/	/	/
O=C(Nc1ccccc1C(F)(F)F)N1CCN(c2ccc3nnc(-c4ccc(F)cc4)n3n2)CC1	-4	-2	8	12*	6	-46	-3	-2	-8	6
CCCc1cc(NCCCn2ccnc2)n2nc(C)c(-c3ccccc3)c2n1	-43	-3	2	26*	10	-10	-3	-30	-5	47*
Cc1c(OCC(=O)NC2CC(C)(C)NC(C)(C)C2)ccc2c1oc(=O)c1ccccc12	-53	1	4	27*	30	48	-1	1	-15	40*
COc1ccccc1N1CCN(Cc2cc(Br)c(O)c3ncccc23)CC1	19	-4	-9	24*	0	78*	-3	2	-6	7
O=C(O)c1cccc(N2C(=O)C3C4C=CC(C4=C(c4ccccc4)c4ccccc4)C3C2=O)c1 (stereo unspecified)	-3	-4	26	-6	17	35	/	/	/	/
CCOC(=O)NC1(NC(C)C)Oc2ccccc2O1	16	-3	-6	-3	-11	18	/	/	/	/
COc1ccc(CC(=O)Nc2ccccc2N2CCOCC2)cc1OC	-5	-4	0	-1	10	-12	/	/	/	/
CCOc1ccc2c(c1)N(C(=O)CN1C(=O)CCC1=O)C(C)(C)C=C2C	-4	-3	-4	-2	8	21	/	/	/	/
CSc1nc2c(c(=O)[nH]1)C(c1ccccc1)C1=C(CC(C)(C)CC1=O)N2 (stereo unspecified)	-4	-5	-1	-4	14	8	/	/	/	/
Cc1n[nH]c(=S)n1-c1cccc(Cl)c1	-9	-1	-4	14*	12	-37	-3	36*	-7	23*
CN1CCN(C(=O)CSc2nc(-c3cccs3)cc(-c3cccs3)c2C#N)CC1	-63	-1	-3	45*	7	-22	-2	-4	-7	70*
COc1ccc(COCC(O)CN2CCC(CN3C(=O)c4cccc5cccc(c45)C3=O)CC2)cc1OC (stereo unspecified)	-26	-3	-3	14*	-5	-13	-4	3	-8	27*
N#Cc1c2c(c(NCCCN3CCOCC3)n3c1nc1ccccc13)CCC2	6	-1	-1	14*	24	21	-2	-6	-9	38*
COc1ccc(C(C)=O)cc1Cn1c(=O)cc(C)[nH]c1=O	3	-3	7	-1	-13	36	/	/	/	/
CCCCn1c(-c2nn(C)c(C)c2Cl)n[nH]c1=S	-7	-3	4	36*	11	8	-3	66*	-8	46*
O=S(=O)(/N=C(/NC(=S)Nc1ccccc1)c1ccccc1)c1ccc(Cl)cc1	5	-3	8	-4	-9	24	/	/	/	/
CC(C)(C)C(=O)Nc1cccc(S(=O)(=O)NC2=NCCC2)c1	/	/	0	/	/	/	/	/	/	/
SMILES	NS3 helicase inh	IMP-1 inh-1	HCV core dimer	VIM-2 inh	SUMO HTRF inh	PHOSPHO1 block	IMP-1 inh-2	VIM-2 FRET ctr	TEM-1 counter	VIM-2 confirm 2
CCN(CC)C(=O)CSc1nc(N)c(C#N)c(-c2cccs2)c1C#N	-2	-2	-1	-1	-2	-4	/	/	/	/
O=c1/c(=C\c2cccnc2)sc2nc3ccccc3n12	1	-4	/	-6	19	-29	/	/	/	/
CCn1cc(CN2CCN(CCc3ccccc3)C(CCO)C2)c(C)n1 (stereo unspecified)	-2	-2	-5	0	14	22	/	/	/	/
O=[N+]([O-])c1ccc(Cl)c(-c2ccc(/C=N/n3cnnc3)o2)c1	2	-2	13	45*	5	-3	-4	-1	-6	52*
Cc1coc2c(C)c3oc(=O)c(CCC(=O)NCCCn4ccnc4)c(C)c3cc12	-36	4	-3	31*	19	13	-2	-6	-12	36*
CCCCN(CC)CCCNC(=O)c1cc2c(=O)n(CC)c3ccccc3c2s1	-58	-2	3	12*	4	29	-2	-1	-6	22*
CCOC(=O)c1c(S(=O)(=O)NCCc2ccccc2)c(C)n(C)c1C	9	-2	8	-1	-4	40	/	/	/	/
COc1ccccc1C(=O)COC(=O)/C=C/c1ccccc1	2	-2	4	13*	3	43	-4	29*	-2	18*

Screening results (PubChem)
